Cardio protect – myocardial damage modulation in H9c2 cells | H9c2 cardiomyocytes, H2O2 injury protection, ATPLite, 2 h | protection from H2O2 cell death, % at 20 µM | actives 0.63% (n = 360,000) | AID 588492;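 active = compounds giving at least 50% protection of heart cells from peroxide-induced death in the single-dose screen, raw or plate-pattern-corrected value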;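 also: 0% = DMSO wells with peroxide and 100% = DMSO wells without peroxide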
Tn7 DDE FP – disrupts Tn7 cyclic peptide binding to fibrin D-Dimer-E complex; P02675; FP displacement of FITC-Tn7 peptide from fibrin DD(E); 0% = median of compound wells per plate; inhibition, % at 8.3 µM; actives 0.13% (n = 370,000);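 active = inhibition above the mean of compounds falling within the control limits plus 3 SD of them, cut at about 14% in these data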;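 also: 0% = plate median of compound wells and 100% = 10 µM Aha-Tn7 peptide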
Target sequence (P02675 whole entry, looked up): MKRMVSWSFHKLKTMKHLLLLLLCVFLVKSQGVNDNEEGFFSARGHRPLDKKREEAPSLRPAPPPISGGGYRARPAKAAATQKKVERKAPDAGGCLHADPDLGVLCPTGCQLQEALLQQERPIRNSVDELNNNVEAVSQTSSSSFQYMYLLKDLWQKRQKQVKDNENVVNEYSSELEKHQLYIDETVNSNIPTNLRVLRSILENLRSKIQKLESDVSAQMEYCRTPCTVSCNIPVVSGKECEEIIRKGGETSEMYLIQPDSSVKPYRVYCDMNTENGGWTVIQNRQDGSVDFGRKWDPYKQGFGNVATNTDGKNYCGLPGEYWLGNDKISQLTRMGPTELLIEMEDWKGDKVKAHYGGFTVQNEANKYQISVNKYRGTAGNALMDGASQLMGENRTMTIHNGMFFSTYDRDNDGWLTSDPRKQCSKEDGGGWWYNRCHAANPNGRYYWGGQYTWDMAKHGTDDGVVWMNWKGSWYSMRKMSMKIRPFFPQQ
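system = human fibrin DD(E) protein | quantity = DD(E) 2 µM final | medium = Tris/NaCl/CaCl2 buffer, pH 7.8 | also added = labelled Tn7 tracer, 0.1 µM | compound dosing = single point at 8.3 µM | timing = compound with protein 10 min, then 3 h after probe, room temperature | signal = FP measurement | benchmarks = Aha-Tn7 high control | repeats = one replicate per compound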
MT1-MMP act inh – blocks activation of human MT1-MMP | HT1080 RFP-PRO-GFP cells, GFP/RFP ratio fluorescence, overnight; percent of plate control window, DMSO zero | GFP/RFP ratio change, % at 20 µM | actives 0.061% (n = 360,000);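 active = GFP/RFP ratio change of at least 30% with cell ATP level not reduced by more than half and red fluorescence within 50% of control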
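Assay system: HT1080 RFP-PRO-GFP cells | Dosing: 20 µM single dose, 1% DMSO | Incubation: Cells overnight before dosing, compound overnight, 37 °C, 5% CO2 | Evaluation: GFP/RFP fluorescence ratio | Control set: DMSO-only wells and HT1080 RFP-L50D-GFP cell wells as references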
DAGLB inh – blocks human DAGLB lipase activity; HEK293T DAGLB membrane lysate, EnzChek fluorogenic substrate; actives 0.059% (n = 340,000); Q8NCG7; inhibition, % at 5.17 µM; in the data active = inhibition above about 34%;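 also: 0% = enzyme with vehicle and 100% = wells lacking enzyme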
DDE Tn6 FP inh – disrupts Tn6 cyclic peptide binding to fibrin D-Dimer-E complex; Fibrin DD(E) TRITC-Tn6 fluorescence polarization displacement; actives 0.21% (n = 370,000); inhibition, % at 8.3 µM;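 active = inhibition above a per-campaign cutoff: mean of compounds within control limits plus 3 SD, cut at about 15% in these data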;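 also: 0% = median of all compound wells on the plate and 100% = blocking peptide control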
TAG inh – triacylglycerol accumulation inhibition; H9c2 cells, Nile Red lipid (TAG) fluorescence; cells loaded with 200 µM oleic acid; inhibition, % at 12.5 µM; actives 0.66% (n = 230,000);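 active = pattern-corrected inhibition of lipid staining of at least 50% with the nuclear-stain viability signal not falling by more than 50%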;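 also: 0% = DMSO wells and 100% = triacsin C control wells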
DDE Tn7 confirm – confirmation of inhibitors of Tn7 binding to human fibrin DD(E); shares compounds with Tn7 DDE FP; FP displacement of TRITC-Tn7 peptide from DD(E); 0% set at plate's compound-well median; inhibition, % at 8.3 µM; actives 5% (n = 460);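 active = inhibition above the campaign cutoff, the mean of compounds within control limits plus 3 SD, cut at about 14% in these data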;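 also: 100% = median FP of high control wells holding Aha-Tn7 inhibitor peptide; displacers lower polarization since freed probe rises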
Tn7 DDE ctr – DD(E)-Tn7 binding inhibition, counter-screen; inhibition, % at 8.3 µM; actives 3% (n = 460); shares compounds with Tn7 DDE FP; fibrin DD(E), TRITC-Tn7 probe displacement, fluorescence polarization;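 active = inhibition above the cutoff, the mean of compounds lying between the control bounds plus 3 SD of those compounds, cut at about 17% in these data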;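 also: 0% = median of compound sample wells and 100% = excess unlabeled Aha-Tn7 peptide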
Tn6 DDE ctr – counter-screen hit for Tn6 peptide-fibrin DD(E) binding disruption. TRITC-Tn6 fluorescence polarization displacement; 0% = median of compound wells, not DMSO. AID 720621. inhibition, % at 8.3 µM. actives 2% (n = 680). shares compounds with DDE Tn6 FP inh;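 active = inhibition above the mean of test compounds lying between the control limits plus 3 SD of those, cut at about 14% in these data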;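 also: 0% = median of compound wells and 100% = wells with Aha-Tn7 blocking peptide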
DDE Tn6 confirm – DD(E)-Tn6 binding inhibition, FP confirmation. shares compounds with DDE Tn6 FP inh. FP displacement of TRITC-Tn6 peptide from DD(E); 0% = per-plate median of test wells. inhibition, % at 8.3 µM. actives 10% (n = 680);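 active = inhibition above the mean of compounds lying within the control limits plus 3 SD, cut at about 16% in these data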;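 also: 100% = high control wells holding a competing inhibitor peptide at 10 µM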
* marks the source's active call; other numbers are inactive results. Compounds with a hit are over-represented: about 1.4% of the library has one in this group of screens.

For CN1CCCN(C(=O)CSc2nnc(-c3cccnc3)n2C2CCCCC2)CC1 the results were Tn7 DDE FP 12.3 and DDE Tn6 FP inh -5.5.
CC1(C)CC(=O)C(C=Nc2ccc(C(=O)c3ccccc3)cc2N=CC2=C(O)CC(C)(C)CC2=O)=C(O)C1 was read as Cardio protect 28.2, Tn7 DDE FP 13.9*, MT1-MMP act inh -121.0, DAGLB inh -8.2, DDE Tn6 FP inh 19.2*, TAG inh 18.4, DDE Tn7 confirm 6.3, Tn7 DDE ctr -3.0, Tn6 DDE ctr 6.3 and DDE Tn6 confirm -3.0.
Screening O=C(Nc1ccccc1F)O[C@@H]1CC[C@@]23CCCN2C(=O)CCC[C@H]3C1 returned Tn7 DDE FP 6.7 and DDE Tn6 FP inh 0.9.
For COc1ccc2ccccc2c1C(O)c1nccn1C (centres undefined) the results were Cardio protect -1.5, Tn7 DDE FP 32.7*, MT1-MMP act inh -244.0, DAGLB inh -14.7, DDE Tn6 FP inh 17.2*, TAG inh -13.9, DDE Tn7 confirm 16.8*, Tn7 DDE ctr 3.7, Tn6 DDE ctr 16.8* and DDE Tn6 confirm 3.7.
For O=C1NC[C@H](CCCCN2CCN(CCc3ccc(O)cc3)C(=O)C2=O)N(CCc2ccc(O)cc2)C1=O the results were Tn7 DDE FP 0.2, MT1-MMP act inh 0.0 and DDE Tn6 FP inh -1.5.
`CCNc1ccc2noc3c2c1C(=O)c1ccccc1-3` gave Cardio protect 45.1, Tn7 DDE FP 16.8*, MT1-MMP act inh -99.6, DAGLB inh -450.6, DDE Tn6 FP inh active, DDE Tn7 confirm 53.3*, Tn7 DDE ctr 93.2*, Tn6 DDE ctr 53.3* and DDE Tn6 confirm 93.2*.
For CCC(C)[C@H](NC(=O)NCc1ccc(Cl)cc1)C(=O)OC (some centres undefined) the results were Cardio protect -3.0, Tn7 DDE FP 3.8, MT1-MMP act inh 0.5, DAGLB inh 5.2, DDE Tn6 FP inh 17.1*, TAG inh -5.4, Tn6 DDE ctr -3.3 and DDE Tn6 confirm -7.6.
For C=CCn1c(=O)[nH]c2nc3cc(N=CN(C)C)c(C)cc3nc2c1=O the results were Cardio protect 13.0, Tn7 DDE FP 23.4*, MT1-MMP act inh -92.5, DAGLB inh -28.4, DDE Tn6 FP inh 4.4, TAG inh 3.2, DDE Tn7 confirm -7.3 and Tn7 DDE ctr 4.6.
For COc1ccc(NC(=O)COC(=O)CC2Sc3ccccc3NC2=O)cc1 (centres undefined) the results were Cardio protect -8.9, Tn7 DDE FP 14.8*, MT1-MMP act inh -1.3, DAGLB inh 0.8, DDE Tn6 FP inh 1.8, TAG inh 15.2, DDE Tn7 confirm 3.5 and Tn7 DDE ctr 4.3.
Screening CC1=CC(c2ccc(Cl)cc2)n2nc(NS(=O)(=O)c3ccc(C)cc3)nc2N1 (centres undefined) returned Cardio protect 0.6, Tn7 DDE FP 14.0*, MT1-MMP act inh 3.1, DAGLB inh 7.8, DDE Tn6 FP inh 13.7, DDE Tn7 confirm 5.5 and Tn7 DDE ctr 1.6.
Screening Cc1cc(C)n(-c2ccc(C(=O)O)cc2)n1 returned Cardio protect 10.5, Tn7 DDE FP 13.9*, MT1-MMP act inh -1.3, DAGLB inh 0.2, DDE Tn6 FP inh 8.7, DDE Tn7 confirm 0.4 and Tn7 DDE ctr -0.2.
Screening CCCCNc1c2c3c(cccc3n(C)c1=O)C(=O)c1ccccc1-2 returned Cardio protect 32.1, MT1-MMP act inh -334.0 and DAGLB inh inactive.
`C/C(=N\NC(=O)COc1ccccc1-c1ccccc1)c1ccccn1` gave Cardio protect 39.3, Tn7 DDE FP 3.4, MT1-MMP act inh 9.7, DAGLB inh -3.6, DDE Tn6 FP inh -0.4 and TAG inh 19.1.
For Cc1cc2ncn(S(=O)(=O)N3CCCCC3)c2cc1C the results were Cardio protect -4.2, Tn7 DDE FP 14.4*, MT1-MMP act inh 1.6, DAGLB inh -1.3, DDE Tn6 FP inh 1.3, DDE Tn7 confirm -0.8 and Tn7 DDE ctr -3.5.
For Cc1cc2c(NC(=O)Nc3ccc(C(F)(F)F)cc3)cccc2nn1 the results were Cardio protect -20.2, Tn7 DDE FP -2.1, MT1-MMP act inh 7.7, DAGLB inh -0.4, DDE Tn6 FP inh 107.6*, TAG inh -17.4, Tn6 DDE ctr 11.7 and DDE Tn6 confirm 10.6.
Screening O=C1c2ccccc2-c2onc3ccc(N4CCCC4)c1c23 returned Cardio protect 27.3, Tn7 DDE FP 32.5*, MT1-MMP act inh -8.5, DAGLB inh -46.6, DDE Tn6 FP inh 100.4*, TAG inh 11.2, DDE Tn7 confirm 6.3, Tn7 DDE ctr 93.2*, Tn6 DDE ctr 6.3 and DDE Tn6 confirm 93.2*.
COC(=O)[C@]12C[C@H](CC(=O)NCCc3ccccc3OC)C(=O)N(Cc3cccc4ccccc34)C1=C[C@H](COCc1ccccc1)O[C@@H]2C was read as Tn7 DDE FP 2.2 and DDE Tn6 FP inh 5.2.
CCN1C(=O)CS/C1=N\S(=O)(=O)c1ccc(Cl)cc1 was read as Cardio protect 2.9, Tn7 DDE FP 0.8, MT1-MMP act inh -5.8, DAGLB inh 0.1, DDE Tn6 FP inh -1.3 and TAG inh 3.5.
For CCCCNC(=O)C[C@H]1C[C@@]2(C(=O)OC)C(=C[C@H](C(C)C)O[C@@H]2C2CC2)N(CCC2=CCCCC2)C1=O the results were Tn7 DDE FP -9.0 and DDE Tn6 FP inh 3.9.
Screening C#CCNC(=O)C[C@H]1C(=O)N(CC=C)C2=CCCC[C@@]21C(=O)OCC returned Tn7 DDE FP 3.1 and DDE Tn6 FP inh 6.5.
COC(=O)CC1(C(=O)OC)Nc2cc(Cl)c(Cl)cc2S(=O)(=O)N1O (centres undefined) was read as Cardio protect 7.2, Tn7 DDE FP 87.8*, MT1-MMP act inh -0.4, DAGLB inh -1.1, DDE Tn6 FP inh 124.4*, TAG inh 1.0, DDE Tn7 confirm 59.5*, Tn7 DDE ctr 57.9*, Tn6 DDE ctr 59.5* and DDE Tn6 confirm 57.9*.
